Experimental data from different studies.
Each line is one published result; the experiments were not run side by side.
Target: Serine/threonine-protein kinase MRCK alpha (CDC42BPA, Homo sapiens, UniProt Q5VT25)

O=C(Nc1cnn(-c2csc(C(=O)NC3COC3)c2)c1)Nc1ccccc1Cl  remaining activity (enzyme activity; inhibitor; 5 µM): 99.3%
CC(C)(C)c1nc(-c2cccc(NS(=O)(=O)c3c(F)cccc3F)c2F)c(-c2ccnc(N)n2)s1  remaining activity (enzyme activity; inhibitor; radiometric; 1 µM): 88%
CCS(=O)(=O)c1cc2cc(C[C@](O)(CC(C)(C)c3ccc(F)cc3C(N)=O)C(F)(F)F)[nH]c2cn1  remaining binding (cell-free assay; competition with immobilised ligand; 1 µM): 89%
Cc1ccc(C(=O)Nc2ccc(CN3CCN(C)CC3)c(C(F)(F)F)c2)cc1C#Cc1cnc2cccnn12  remaining activity (enzyme activity; inhibitor; 23.5 nM): 99%
CSc1cccnc1N1CCN(Cc2nc3ccccc3[nH]2)CC1  remaining binding (cell-free assay; competition with immobilised ligand; 1 µM): 100%
N#CCCc1ccc2c(c1)-c1[nH]c3ccc([N+](=O)[O-])cc3c1CC(=O)N2  remaining signal (cell-free assay; 0.5 µM): 73.1%
O=C(Nc1cnn(-c2csc(C(=O)NC3COC3)c2)c1)Nc1c(F)cccc1Cl  remaining activity (enzyme activity; inhibitor; 5 µM): 99%
O=C(NS(=O)(=O)c1ccc(NCC2CCOCC2)c([N+](=O)[O-])c1)c1ccc(N2CCN(Cc3ccc(C(F)(F)F)cc3-c3ccc(Cl)cc3)CC2)cc1Oc1cnc2[nH]ccc2c1  remaining binding (cell-free assay; competition with immobilised ligand; 1 µM): 96%
Cc1cnc(NC2CCOCC2)nc1-n1cnc(C(=O)NC(CN)c2cc(F)cc(Cl)c2)c1 (stereo not shown)  remaining activity (enzyme activity; inhibitor; radiometric; 1 µM): 64%
COc1cc2ncnc(Nc3ccc(Oc4ccccc4)c(C)c3C)c2cc1OC  inhibition (enzyme activity; inhibitor; 1 µM): -6%
CC1=C(C#N)[C@@H](c2ccc3[nH]nc(C)c3c2)C(C#N)=C(c2ccc(Cl)cc2)N1  remaining binding (cell-free assay; competition with immobilised ligand; 1 µM): 82.2%
COc1cc(Cl)c(C(=O)N[C@@H](CN[C@H]2CC[C@@H](N)CC2)Cc2ccc(C#N)cc2)cc1-c1ccc(CN[C@H](C)c2ccc(C)cc2)o1  remaining activity (enzyme activity; inhibitor; 1 µM): 99%
Cc1ccc(Nc2nccc(N(C)c3ccc4c(C)n(C)nc4c3)n2)cc1S(N)(=O)=O  inhibition (enzyme activity; inhibitor; 0.3 µM): 9%
CCCOc1ccc(OC)c(F)c1C(=O)c1ccc(C(=O)N[C@@H]2CNC[C@H]2NC(=O)c2ccc3[nH]ncc3c2)cc1  remaining activity (enzyme activity; inhibitor; 0.75 µM): 20%
CCN(CC)c1ccc(C2=NNC(=O)CC2C)cc1[N+](=O)[O-] (stereo not shown)  remaining activity (enzyme activity; inhibitor; 10 µM): 78%
CC(C)(O)c1cncc(-c2nc3ccc(F)cc3n2C2CC2)c1  remaining binding (cell-free assay; competition with immobilised ligand; 1 µM): 100%
CNC(=O)c1cc(Oc2ccc(NC(=O)Nc3ccc(Cl)c(C(F)(F)F)c3)cc2)ccn1  inhibition (enzyme activity; inhibitor; 10 µM): 2%
Nc1ncnc2occ(-c3ccc(NC(=O)Nc4cc(C(F)(F)F)ccc4F)cc3)c12  remaining activity (enzyme activity; inhibitor; 20 µM): 0.05%
C[C@H](NC(=O)c1cnc2n1[C@](C)(Cc1ccc(C#N)cc1)C(=O)N2c1cc(Cl)c(F)c(Cl)c1)C(=O)NC1(c2ccccn2)CC1  remaining binding (cell-free assay; competition with immobilised ligand; 1 µM): 100%
O=C1NC(=O)c2cc(Nc3ccc(F)cc3)c(Nc3ccc(F)cc3)cc21  remaining signal (cell-free assay; inhibitor; 0.5 µM): 92.3%
CCN(CC)CCNC(=O)c1c(C)[nH]c(/C=C2\C(=O)Nc3ccc(F)cc32)c1C  inhibition (enzyme activity; inhibitor; 10 µM): 10%
COc1ccc2cc(OCC3(C(=O)O)CN(C(=O)c4ccc(F)cc4)C3)ccc2c1  remaining binding (cell-free assay; competition with immobilised ligand; 1 µM): 100%
